PfG6PD inh – PfG6PD (Plasmodium falciparum) enzyme inhibition | AID 504690 | PfGluPho enzyme, NADPH resazurin-diaphorase fluorescence | inhibition, % at 20 µM | hit rate 0.78% among 350,000;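 active = inhibition reaching at least a set limit at 20 µM in the primary screen, cut at about 59% in these data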;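 also: 0% = DMSO wells with substrate and 100% = DMSO wells lacking glucose-6-phosphate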
HKDC1 inhibitor – inhibitors of human hexokinase HKDC1. recombinant HKDC1, G6PDH/diaphorase resazurin coupled fluorescence. Q2TB90. inhibition, % at 20 µM. hit rate 0.16% among 340,000. AID 493160;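 active = inhibition above about 35% when tested at 20 µM, limit read from the data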;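 also: plate controls were DMSO wells with enzyme for no effect and DMSO wells lacking enzyme for full effect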
Target sequence (Q2TB90 whole entry, looked up): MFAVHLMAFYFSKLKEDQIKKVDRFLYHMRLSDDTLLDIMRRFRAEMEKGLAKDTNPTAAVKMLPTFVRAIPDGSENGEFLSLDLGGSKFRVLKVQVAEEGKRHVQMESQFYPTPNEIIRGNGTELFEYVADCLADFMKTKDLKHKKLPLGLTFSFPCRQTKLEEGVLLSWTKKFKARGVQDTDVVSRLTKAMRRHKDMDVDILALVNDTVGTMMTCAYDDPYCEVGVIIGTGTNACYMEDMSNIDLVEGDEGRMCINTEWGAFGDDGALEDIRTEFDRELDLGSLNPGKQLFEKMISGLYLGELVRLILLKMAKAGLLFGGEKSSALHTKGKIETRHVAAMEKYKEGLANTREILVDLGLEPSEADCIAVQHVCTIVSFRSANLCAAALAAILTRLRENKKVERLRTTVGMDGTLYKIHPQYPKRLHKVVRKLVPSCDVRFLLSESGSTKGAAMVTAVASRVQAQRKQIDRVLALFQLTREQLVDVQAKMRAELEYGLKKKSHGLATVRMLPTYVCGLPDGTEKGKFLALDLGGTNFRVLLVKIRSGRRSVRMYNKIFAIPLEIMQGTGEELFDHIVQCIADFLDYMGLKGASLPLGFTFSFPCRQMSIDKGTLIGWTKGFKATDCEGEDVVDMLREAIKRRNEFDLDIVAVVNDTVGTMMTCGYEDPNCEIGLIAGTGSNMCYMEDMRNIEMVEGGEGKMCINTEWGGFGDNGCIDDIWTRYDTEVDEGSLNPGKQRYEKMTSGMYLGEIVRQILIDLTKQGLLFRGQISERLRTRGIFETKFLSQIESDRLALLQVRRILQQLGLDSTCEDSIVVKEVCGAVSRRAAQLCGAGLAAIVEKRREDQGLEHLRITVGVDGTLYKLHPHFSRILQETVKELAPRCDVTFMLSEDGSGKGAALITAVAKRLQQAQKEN
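Assay system – recombinant HKDC1 (HK5) hexokinase enzyme, produced in-house · Input – HKDC1 at 5 µg/mL · Reagent – glucose plus 1 mM ATP as hexokinase substrates · Timing – 90 min reaction incubation at room temperature, dark · Measured by – G6PDH/diaphorase-coupled fluorescence, 1 mM NADP, 100 µM resazurin, 525/613 nm · Benchmarks – DMSO-enzyme wells negative, buffer-substituted wells positive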
Diaphorase inh – inhibits diaphorase or chemically oxidizes, flagging diaphorase assay artifacts. diaphorase resazurin-to-resorufin fluorescence, NADH, 16 min; bacterial (C. kluyveri) enzyme, not human. inhibition, % at 20 µM. hit rate 0.69% among 190,000;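 active = primary screen inhibition at 20 µM above a set limit, cut at about 50% in these data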;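 also: plate controls were DMSO with full reaction for no effect and wells lacking NADH for full effect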
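material = Clostridium kluyveri diaphorase enzyme | amount = 0.14 U/mL diaphorase, enzyme working solution | schedule = incubation 16 min, room temperature | detection = fluorescence of resorufin formed from resazurin, Ex 544/Em 590 nm | benchmarks = positive control minus NADH, DMSO neutral control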
G6PDH counter – inhibits Leuconostoc G6PDH, flagging false hits in G6PDH-based assays | hit rate 0.12% among 200,000 | inhibition, % at 5 µM | AID 1020 | Purified L. mesenteroides G6PDH, diaphorase/resazurin coupled fluorescence, 45 min; in the data active = inhibition above about 50%
PfGluPho conf – confirmation of Plasmodium falciparum G6PD inhibitors; shares compounds with PfG6PD inh; recombinant PfGluPho, NADPH-diaphorase-resazurin fluorescence; inhibition, % at 20 µM; hit rate 34% among 2,400; AID 504753;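 active = inhibition of at least 50% at 20 µM in any single replicate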;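 also: 0% = DMSO with substrate and 100% = DMSO lacking glucose-6-phosphate substrate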
Diaphorase 10uM – counter-screen for P. falciparum G6PD inhibitors: diaphorase inhibitors, oxidizers. hit rate 39% among 820. inhibition, % at 20 µM. shares compounds with PfG6PD inh. diaphorase-coupled resazurin reduction, fluorescence, NADPH 10 uM;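 active = average inhibition reaching 50% or more with the compound at 20 µM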;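 also: resorufin red fluorescence formed as diaphorase reduces resazurin using NADPH; 0% = DMSO with enzyme and 100% = DMSO without enzyme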
Diaph ctr 30uM – inhibits diaphorase or oxidizes, flagging false PfG6PD hits. hit rate 29% among 820. AID 504863. inhibition, % at 20 µM. Diaphorase/resazurin coupled assay, resorufin fluorescence, 30 uM NADPH. shares compounds with PfG6PD inh;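 active = inhibition averaging 50% or more, tested at 20 µM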;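 also: 0% = DMSO with enzyme and 100% = DMSO wells lacking diaphorase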
Starred values were filed as active, the others as inactive. In the library only some 1.3% were active in any assay of this set; here they are far more common.

What do the screens show for `O=S(=O)(Nc1ccccc1F)c1cccc(NC(=S)NCCN2CCOCC2)c1`?
PfG6PD inh: 96*; HKDC1 inhibitor: -18; PfGluPho conf: 77*; Diaphorase 10uM: -1; Diaph ctr 30uM: -10

What do the screens show for `O=C(NCCn1cc(SCc2ccc(F)cc2)c2ccccc21)c1ccccc1F`?
PfG6PD inh: 77*; HKDC1 inhibitor: 1; Diaphorase inh: 20; G6PDH counter: 8; PfGluPho conf: -13

Results for COc1ccc(-n2c(C)cc(C(=O)CSc3nnc(-c4ccoc4C)n3C)c2C)cc1 ?
PfG6PD inh: 67*; HKDC1 inhibitor: -1; Diaphorase inh: 17; G6PDH counter: 5; PfGluPho conf: 45

How did CNc1ncnc(Sc2nc(N)nc3nc[nH]c23)c1[N+](=O)[O-] do in these assays?
PfG6PD inh: 12; HKDC1 inhibitor: 5

What do the screens show for `Cc1cc(C(=O)COc2cc(F)ccc2[N+](=O)[O-])c(C)n1CC1CCCO1` (configuration not stated)?
PfG6PD inh: -14; HKDC1 inhibitor: -1

How did Cc1ccc(Cl)c(NC(=O)CSc2n[nH]c(=O)n2C2CC2)c1Cl do in these assays?
PfG6PD inh: 17; HKDC1 inhibitor: -2

What do the screens show for `CC1CN(c2ccccc2)NC1=O` (configuration not stated)?
PfG6PD inh: 106*; HKDC1 inhibitor: 10; Diaphorase inh: -5; G6PDH counter: -4; PfGluPho conf: 107*; Diaphorase 10uM: 13; Diaph ctr 30uM: 15

Results for COc1ccc(OC)c(S(=O)(=O)Nc2ccc(O)c3ccccc23)c1 ?
PfG6PD inh: 37; HKDC1 inhibitor: 27; Diaphorase inh: 14; G6PDH counter: -1

What do the screens show for `O=C(NCCCN1CCOCC1)c1sc2cc([N+](=O)[O-])ccc2c1Cl`?
PfG6PD inh: 88*; HKDC1 inhibitor: 15; Diaphorase inh: 6; G6PDH counter: 1; PfGluPho conf: 95*; Diaphorase 10uM: -22; Diaph ctr 30uM: -21

Results for Cc1ccc(-c2cc(-c3ccc(C)o3)nc(N)c2C#N)cc1 ?
PfG6PD inh: 60*; HKDC1 inhibitor: 11; Diaphorase inh: 22; G6PDH counter: -2; PfGluPho conf: -19

How did C=C(C)CNC(=S)N/N=C/c1c(F)cccc1F do in these assays?
PfG6PD inh: -11; HKDC1 inhibitor: 1; Diaphorase inh: 9; G6PDH counter: 4

Results for COc1ccccc1S(=O)(=O)N(C)C[C@@H]1OCc2cn(nn2)CCCC(=O)N([C@H](C)CO)C[C@H]1C ?
PfG6PD inh: 3

What do the screens show for `CNc1ccccc1`?
PfG6PD inh: -6; HKDC1 inhibitor: 0

What do the screens show for `CC(C)C1(C(C)C)OC(=O)c2ccccc21`?
PfG6PD inh: 8; HKDC1 inhibitor: -19; Diaphorase inh: 5; G6PDH counter: 0

Results for Cc1[nH]c(=S)c(C#N)c(C)c1C(=O)Nc1ccccc1 ?
PfG6PD inh: 62*; HKDC1 inhibitor: -6; Diaphorase inh: 14; G6PDH counter: 2; PfGluPho conf: 37

What do the screens show for `CC(=O)Nc1ccc(SCCN2CC[C@@H](C)CCC2=O)cc1`?
PfG6PD inh: -5; HKDC1 inhibitor: 3

Results for COc1ccc(S(=O)(=O)Nc2c(C(=O)O)[nH]c3ccc(OC)cc23)c(OC)c1 ?
PfG6PD inh: 67*; HKDC1 inhibitor: 14; PfGluPho conf: 4

What do the screens show for `CSCC[C@H](NC(=O)N1CCn2c1nc1ccccc12)C(=O)NCc1ccc(C)cc1`?
PfG6PD inh: 11; HKDC1 inhibitor: 2

Results for Cc1ccc(NC(=S)NNC(=S)Nc2ccc(C)cc2)cc1 ?
PfG6PD inh: 78*; HKDC1 inhibitor: -10; PfGluPho conf: 11

Results for O=C(CNC(=O)c1ccco1)OCC(=O)c1ccc([N+](=O)[O-])cc1 ?
PfG6PD inh: 63*; HKDC1 inhibitor: -1; PfGluPho conf: 66*; Diaphorase 10uM: -5; Diaph ctr 30uM: -4

How did COc1cccc2nc3cc(C)c(C)cc3nc12 do in these assays?
PfG6PD inh: 96*; HKDC1 inhibitor: 27; PfGluPho conf: 57*; Diaphorase 10uM: 46; Diaph ctr 30uM: 43

Results for CCOC(=O)C1CCCN(C(=O)c2cc3ccc(OC)cc3[nH]2)C1 (configuration not stated) ?
PfG6PD inh: -6; HKDC1 inhibitor: -2

Results for CCOC(=O)c1c(C)[nH]c(C)c1C(=O)COC(=O)c1cc2ccccc2cc1OC ?
PfG6PD inh: 52; HKDC1 inhibitor: -3; Diaphorase inh: 26; G6PDH counter: 13

How did COc1ccc(CCCC(=O)N/N=C/c2ccccc2OC)cc1 do in these assays?
PfG6PD inh: 98*; HKDC1 inhibitor: 3; Diaphorase inh: 14; G6PDH counter: -1; PfGluPho conf: 67*; Diaphorase 10uM: 70*; Diaph ctr 30uM: 57*

What do the screens show for `COc1ccc(NC(=S)NC23CC4CC(CC(C4)C2)C3)cc1OC`?
PfG6PD inh: 1; HKDC1 inhibitor: 7

How did CC1=NN(c2nc(N)nc(/C(C#N)=C/c3ccc([N+](=O)[O-])o3)n2)C(C)(C)C1 do in these assays?
PfG6PD inh: 69*; HKDC1 inhibitor: 31; PfGluPho conf: 26

How did CC1(C)N=C(N)N=C(N)N1CCCCc1ccccc1 do in these assays?
PfG6PD inh: 3; HKDC1 inhibitor: -4

What do the screens show for `CC(C)CN(C(=O)c1cc(Cl)nc2ccccc12)C1CCS(=O)(=O)C1` (configuration not stated)?
PfG6PD inh: -13; HKDC1 inhibitor: 2

Results for Cc1cccc(OCC(=O)NCC(=O)N/N=C/c2ccccc2)c1 ?
PfG6PD inh: 69*; HKDC1 inhibitor: -2; PfGluPho conf: 50*; Diaphorase 10uM: 41; Diaph ctr 30uM: 41

How did C/C(Cn1nnc([N+](=O)[O-])n1)=N\NC(=O)c1ccccc1 do in these assays?
PfG6PD inh: 63*; HKDC1 inhibitor: 9; Diaphorase inh: 19; G6PDH counter: 6; PfGluPho conf: 60*; Diaphorase 10uM: 11; Diaph ctr 30uM: 14

Results for NC(=S)N/N=C/c1c[nH]c2ccc(OCc3ccccc3)cc12 ?
PfG6PD inh: 60*; HKDC1 inhibitor: 6; PfGluPho conf: 27

How did CCOc1cccc(CNc2ccc(O)cc2)c1OCc1ccc(Cl)cc1Cl do in these assays?
PfG6PD inh: 69*; HKDC1 inhibitor: 17; Diaphorase inh: 30; G6PDH counter: 5; PfGluPho conf: 26

Results for CCC1CCc2c(sc(NC(=O)c3cnccn3)c2C(N)=O)C1 (configuration not stated) ?
PfG6PD inh: 69*; HKDC1 inhibitor: -8; PfGluPho conf: 33

From PubChem BioAssay
